Results reported in PMC5912169 (Bioorganic & medicinal chemistry letters, 2018).

Legend:
[1] = tested on: T. brucei (STIB795); assay: In vivo antitrypanosomal activity, T. b. brucei STIB795-Luc mouse model; design: species or system mice; settings: 4 consecutive days
How it was run: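 Groups of four female NMRI mice were infected ip with 1 × 10⁴ bloodstream-form T. b. brucei STIB795-Luc. Test compound was given ip in water plus 10% DMSO from 3 days post-infection, with an untreated control group. Parasitemia was tracked by live imaging, and moribund mice were euthanized.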

[2] = target: T. brucei cathepsin L (rhodesain) (Trypanosoma brucei rhodesiense, UniProt Q95PM0); assay: Rhodesain inhibition assay; type: biochemical; settings: 1 hour pre-incubation
How it was run: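 Rhodesain was expressed in Pichia pastoris and used at 0.8 nM final in 50 mM sodium acetate pH 5.5 with 2 mM DTT and 0.01% Triton X-100. It was pre-incubated 1 h with test compound (20 μM final), then Z-Phe-Arg-AMC (10 μM) was added. Cleavage rate (RFU/sec) was read at 25 °C, λex 355/λem 460 nm. E-64 (10 μM) served as positive control.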

[3] = target: human cathepsin L (Homo sapiens, UniProt P07711); assay: Human cathepsin L inhibition; type: biochemical; settings: from 0.1 μM to 125 μM; 1 hour pre-incubation
Sequence of human cathepsin L (P07711 114-333): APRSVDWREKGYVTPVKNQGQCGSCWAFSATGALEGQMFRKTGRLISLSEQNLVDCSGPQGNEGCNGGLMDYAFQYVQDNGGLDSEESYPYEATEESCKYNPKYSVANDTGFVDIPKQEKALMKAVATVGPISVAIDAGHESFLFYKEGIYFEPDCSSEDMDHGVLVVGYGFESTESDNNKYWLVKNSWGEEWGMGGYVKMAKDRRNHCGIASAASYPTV
How it was run: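 Human liver-derived cathepsin L (0.58 nM) in 400 mM sodium acetate pH 5.5 with 8 mM DTT, 4 mM EDTA and 0.01% Triton X-100. Pre-incubated 1 h with test compound, then Z-Phe-Arg-AMC (20 μM, concentration as added) in sodium acetate buffer. Substrate cleavage was followed as fluorescence rate (RFU/sec) at 25 °C, λex 355/λem 460 nm.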

Row | Compound | parasites in infected mice 24 hours posttreatment ([1]; 50 mg/kg/day intraperitoneally) | parasites in infected mice 24 hours posttreatment ([1]; 100 mg/kg/day intraperitoneally) | inhibition of rhodesain at 20 μM [2] | inhibitory activity against human cathepsin L [3]
1 | O=C(Cc1ccc(OC/C=C/S(=O)(=O)c2ccccc2)cc1)Nc1cccc2cccnc12 [Compound 9] | positive for parasites | positive for parasites |  | 
2 | O=C(N[C@H](/C=C/S(=O)(=O)c1ccccc1)CCc1ccccc1)c1cccc2cccnc12 [Compound 27] |  |  | completely inactivate | inactive
